According to article PMC7386824 (Journal of medicinal chemistry, 2020):
“Also recorded” adds a separate entry of the source.

Key:
MCMV Smith strain = assay: plaque reduction assay, MCMV in MEFs; assay type: cell-based, mouse CMV
HSV1 = assay: plaque reduction assay, HSV1 clinical isolate in Vero cells; assay type: cell-based, herpes simplex 1
HCMV Towne [1] = assay: Western blot of viral protein expression in HCMV-infected HFFs; assay type: cell-based, human cytomegalovirus
HSV2 = assay: plaque reduction assay, HSV2 clinical isolate in Vero cells; assay type: cell-based, herpes simplex 2
HCMV Towne [2] = assay: add-on and removal assays, luciferase activity at 72 hpi; assay type: cell-based, human cytomegalovirus; conditions: for HCMV suppression when compound removed at 6 h (removal assay) / activity when added at or after 24 hpi (add-on assay): HCMV Towne MOI 1, luciferase 72 hpi; for time of anti-HCMV activity: add-on and removal assays; for timing of activity in the add-on assay / timing of activity in the removal assay: compared with GCV
HCMV Towne [3] = assay: viral DNA replication and DNA load in supernatants, US17 real-time PCR; assay type: cell-based, human cytomegalovirus; conditions: HCMV Towne MOI 0.1; NFU1827 5 μM, MLS8554 2 μM, MLS8091 1.5 μM, NCGC2955 3 μM; GCV 5 μM
HCMV Towne [4] = assay: HCMV entry, indirect immunofluorescence assay for pp65; assay type: cell-based, human cytomegalovirus; conditions: 24 h pretreatment; MLS8969 3 μM, heparin 30 μM, GCV 5 μM; IFA 2 hpi
[5] = test system: HCMV Towne (pp28-luciferase); assay: pp28-luciferase recombinant HCMV Towne, luciferase activity at 72 hpi in HFFs; assay type: cell-based, human cytomegalovirus
EBV = assay: inhibition of lytic EBV replication in AKATA cells, real-time PCR; assay type: cell-based, Epstein Barr virus
MEFs = assay: toxicity to MEFs; assay type: cell-based, mouse
Outline: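 Uninfected mouse embryonic fibroblasts were exposed to test compound for 72 h or 8–10 days, the same time points as the antiviral assays. MTT (5 mg/mL stock in PBS) was then added, the plates were shaken at 150 rpm for 5 min and incubated at 37 °C for 2–3 h. Formazan formed by living cells was read as absorbance at 560 nm.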

HCMV Towne [6] = assay: drug combination with letermovir, plaque reduction assay, Bliss model; assay type: cell-based, human cytomegalovirus; conditions: Human betaherpesvirus 5, read-out: EC50 (Compound 1, letermovir alone)

| Compound | activity against MCMV (in words) (MCMV Smith strain) | activity against HSV1 (in words) (HSV1) | viral protein expression (Western blot) (HCMV Towne [1]; MOI 1, 72 hpi) | activity against HSV2 (in words) (HSV2) | viral DNA replication in cells (HCMV Towne [3]) | viral DNA yield in supernatants (HCMV Towne [3]) | inhibition of HCMV entry (pp65 nuclear staining) (HCMV Towne [4]) | other results |
| --- | --- | --- | --- | --- | --- | --- | --- | --- |
| CCN1CCN(CCCNC(=O)c2ccc3c(c2)sc2nc(-c4ccc(OC)cc4)cn23)CC1 [NFU1827, N-[3-(4-ethylpiperazin-1-yl)propyl]-4-(4-methoxyphenyl)-7-thia-2,5-diazatricyclo [6.4.0.02,6] dodeca-1(8),3,5,9,11-pentaene-10-carboxamide] | no activity | no activity | reduced the level of both IE1 and IE2 | no activity | significantly reduced | significantly reduced | – | HCMV suppression when compound removed at 6 h (removal assay) (HCMV Towne [2]): significant HCMV suppression; activity when added at or after 24 hpi (add-on assay) (HCMV Towne [2]): lost its ability to inhibit HCMV; time of anti-HCMV activity (HCMV Towne [2]): 0–24 hpi |
| COc1ccc(Cl)cc1C(=O)Nc1ccc(NC(=O)c2ccco2)cc1 [MLS8969] | did not inhibit | did not inhibit | no inhibition of viral protein expression | did not inhibit | – | – | inhibited HCMV entry only at MOI of 0.1 | viral protein expression (Western blot) (HCMV Towne [1]; pretreatment followed by infection at low MOI (0.01), 72 hpi): decreased IE1/2, pp65, UL84 and UL44 protein levels; reduction of luciferase activity ([5]; compound added after infection, MOI of 1 PFU/cell, 72 hpi): minimal reduction in luciferase activity; inhibition of luciferase activity ([5]; compound added before infection, range of MOIs): MOI-dependent inhibition of luciferase activity; activity against EBV (in words) (EBV): did not inhibit |
| Heparin | – | – | – | – | – | – | inhibited HCMV entry | – |
| CC(C)NC(=O)C1CCN(C(=O)c2cc3sccc3n2Cc2ccc(Cl)cc2)CC1 [NCGC2955, 1-(4-(4-chIorobenzyl)-4H-thieno[3,2-b]pyrrole-5-carbonyl)-N-isopropyIpiperidine-4-carboxamide] | – | – | strong reduction in viral protein expression including IE1 and IE2 | – | modest | modest | – | concentration at which toxicity to MEFs was observed (MEFs): ≥ 10 µM; dose response in pp28-luciferase assay [5]: did not show a full dose response; timing of activity in the add-on assay (HCMV Towne [2]): overlapped with that of GCV; timing of activity in the removal assay (HCMV Towne [2]): longer activity than GCV |
| Nc1nc2c(ncn2COC(CO)CO)c(=O)[nH]1 [GCV, Ganciclovir] | – | – | – | – | – | – | did not affect pp65 nuclear staining | – |
| Nc1c(S(=O)(=O)c2cccs2)c2nc3ccccc3nc2n1Cc1ccccc1 [MLS8091] | did not inhibit | did not inhibit | Inhibition of all viral proteins | did not inhibit | higher than that achieved with GCV | not significantly different from GCV | – | timing of activity in the add-on assay (HCMV Towne [2]): overlapped with that of GCV; timing of activity in the removal assay (HCMV Towne [2]): showed earlier effects; activity against EBV (in words) (EBV): did not inhibit; also recorded: not active |
| CCc1ccc(NC(=O)[C@H](Cc2c[nH]c3ccccc23)NC(=O)[C@@H]2Cc3ccccc3CN2)cc1 [MLS8554] | – | active | reduced IE2, UL44, UL84 and pp65 protein levels | active | significantly reduced | significantly reduced | – | HCMV suppression when compound removed at 6 h (removal assay) (HCMV Towne [2]): near complete; activity when added at or after 24 hpi (add-on assay) (HCMV Towne [2]): activity was significantly reduced; time of anti-HCMV activity (HCMV Towne [2]): 0–24 hpi |
| COc1cccc(N2CCN(C3=Nc4c(F)cccc4[C@H](CC(=O)O)N3c3cc(C(F)(F)F)ccc3OC)CC2)c1 [Letermovir] | – | – | – | – | – | – | – | EC50 (HCMV Towne [6]): 1.1 ± 0.1 nM |
